High-throughput results as filed in PubChem BioAssay.
In the library only some 2.7% were active in any assay of this set; here they are far more common.
V1R ag counter – activates human V1a receptor in oxytocin agonist counter-screen | AID 2797 | CHO-V1R cells, Fluo-8 calcium fluorescence, agonist mode; 0% DMSO, 100% 3 nM vasopressin | 320,000 compounds, 0.25% hits | activation, % at 3 µM;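 active = activation above the mean activation of all tested compounds plus 3 SD, per screening run, cut at about 20% in these data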;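 also: signal is peak over basal fluorescence ratio across a 100 second FLIPR read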
CHO parental Ca – counter-screen: ATP calcium response change in parental CHO cells; parental CHO-K1, ATP-induced calcium, Fluo-8 fluorescence; inhibition, % at 5.6 µM; 330,000 compounds, 0.63% hits; AID 463079;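 active = inhibition above that plate's mean sample inhibition plus 3 SD, cut at about 26% in these data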;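 also: 0% = ATP-challenged DMSO wells and 100% = DMSO wells without ATP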
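Test system: untransfected parental CHO cell line; also added: ATP stimulus; dosing: 5.6 µM, single dose; signal: calcium-sensitive Fluo-8 fluorescence; measure: percent inhibition of ATP-evoked calcium rise, normalized to controls; benchmarks: low control ATP plus DMSO, high control DMSO only; replication: one well per compound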
OXTR agonist – activates the human oxytocin receptor; activation, % at 3 µM; 320,000 compounds, 0.32% hits; AID 2435; CHO-OTR cells, Fluo-8 calcium fluorescence; normalized: DMSO 0%, oxytocin 100%;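 active = activation above the mean of all tested compounds plus 3 SD, cutoff set per screening run, cut at about 20% in these data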;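 also: peak over basal fluorescence ratio from a 100 s FLIPR kinetic read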
Target sequence (P30559 whole entry, looked up): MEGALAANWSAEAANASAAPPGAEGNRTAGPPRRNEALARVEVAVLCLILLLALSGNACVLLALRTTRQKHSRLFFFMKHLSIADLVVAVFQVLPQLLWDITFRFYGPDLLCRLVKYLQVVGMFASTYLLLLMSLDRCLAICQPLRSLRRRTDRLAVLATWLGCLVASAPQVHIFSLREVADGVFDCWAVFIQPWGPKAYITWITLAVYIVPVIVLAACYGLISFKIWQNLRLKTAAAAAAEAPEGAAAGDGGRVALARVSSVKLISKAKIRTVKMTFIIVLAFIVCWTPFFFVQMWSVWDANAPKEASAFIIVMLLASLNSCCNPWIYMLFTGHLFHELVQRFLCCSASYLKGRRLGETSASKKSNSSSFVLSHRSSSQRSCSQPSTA
OX1R antag-1 – blocks the human orexin 1 receptor | O43613 | inhibition, % at 6.6 µM | OX1R-expressing cells, FRET antagonist read-out | 330,000 compounds, 1.8% hits; in the data active = inhibition mostly above about 38%, no sharp cut-off; inactive = mostly below about 40%;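 also: 0% = agonist challenge alone and 100% = reference antagonist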
OXTR potentiator – human OXTR potentiation; 320,000 compounds, 0.061% hits; P30559; activation, % at 3 µM; CHO-OTR cells, Fluo-8 calcium fluorescence, potentiator mode; 0% = oxytocin EC15, 100% = EC100; AID 2445;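 active = activation above that plate's cutoff, the mean activation of tested compounds plus 3 SD, cut at about 6.6% in these data, passing the limit was not always enough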;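 also: 100% uses oxytocin at 75 nM as the full agonist control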
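Measured by – Fluo-8 calcium dye fluorescence · Test system – human OTR in CHO cells · Dosing – one concentration, 3.0 µM compound · Controls – EC15 oxytocin alone as 0%, 75 nM oxytocin as 100% · Evaluation – normalized max/min fluorescence ratio, % activation · Timing – 6 min pre-incubation, 100 s read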
OX1R antag-2 – blocks the human orexin 1 receptor. inhibition, % at 5 µM. CHO/OX1R cells, Fluo-8 calcium fluorescence, orexin A. 330,000 compounds, 0.43% hits. O43613;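 active = inhibition above its plate's threshold, mean inhibition of all tested compounds on the plate plus 3 SD, cut at about 37% in these data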;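 also: 0% = orexin A challenge wells and 100% = SB-334867-A antagonist wells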
Starred values were filed as active, the others as inactive.

SMILES	V1R ag counter	CHO parental Ca	OXTR agonist	OX1R antag-1	OXTR potentiator	OX1R antag-2
CC(C)c1ccc2c(c1)[C@H]1OCC[C@H]1[C@@H](c1cccs1)N2	-2	-4	-2	8	-10	-30
COc1cc(C2Nc3ccc4ncccc4c3C3=C2C(=O)CC(C)(C)C3)cc(OC)c1O (centres undefined)	0	-14	0	20	0	-14
NCCCC[C@@H]1NC(=O)c2cc([N+](=O)[O-])cc(I)c2SC[C@@H](C(N)=O)NC(=O)[C@H](Cc2ccc(O)cc2)NC1=O	0	8	0	73*	-13	-16
Cc1c(C(=O)Nc2nonc2-c2ccc(F)cc2)oc2ccc(F)cc12	2	2	-2	49*	-12	0
CSCC(CO)NS(=O)(=O)c1ccc(C)cc1 (centres undefined)	0	5	-1	2	-4	-2
CC(C)(C)c1ccc(S(=O)(=O)Nc2ccccn2)cc1	0	-4	0	6	-3	-20
O=C1CSC(=S)N1/N=C/c1cc(Br)c(O)c(Br)c1	140*	75*	158*	46	-16	90*
CCC1(c2ccccc2)NC(=O)N(CC(=O)NCCN2C(=O)S/C(=C\c3cccnc3)C2=O)C1=O (centres undefined)	1	-14	0	57*	-1	-13
CCOC(=O)N1CCN(C(=O)c2ccc(CS(=O)Cc3ccc(C)cc3)o2)CC1 (centres undefined)	0	-12	1	8	-7	-8
Cc1ccc(C(=O)c2coc3c2C(=O)C(=O)c2ccccc2-3)cc1	-1	-25	-2	47*	-7	1
O=[N+]([O-])c1cnc2ccccc2c1	0	-8	-1	71*	-11	-3
O=C(CCNC(=O)c1ccc([N+](=O)[O-])cc1)Nc1ccc(F)cc1	1	-5	0	31	-8	-13
CCOc1ccc(CCNC(=O)COC(=O)c2ccc(C)c([N+](=O)[O-])c2)cc1OCC	-1	-17	-1	18	-1	-20
CCCCN1C(=O)c2cccc3cc(O)cc(c23)C1=O	3	-6	2	11	-12	7
CCOc1ccc(NC(=O)CN(C)Cc2ccc3c(c2)OCO3)cc1S(=O)(=O)N1CCCC1	1	-23	0	10	-7	-8
Brc1c(-c2ccccc2)nc2n1Cc1ccccc1-2	-2	-25	-2	64*	-3	-29
Cc1cc(CSc2ccccc2)ccc1NC(=O)COc1ccccc1	3	-15	2	31	-13	-17
O=c1oc2ccccc2c(O)c1/C=N/c1ncccn1	3	-6	0	47	-6	-6
CC(=O)Nc1cccc(OCC(=O)Nc2ccccc2)c1	6	2	1	-3	-17	4
O=C(OCc1ccc(F)cc1)c1cccnc1Cl	0	4	0	7	-2	-15
N#CC1=C(N)N2C(=C(C#N)C1c1ccc(Br)cc1)Nc1ccccc12 (centres undefined)	14	14	18	76*	-20	-2
O=c1cc(CNc2ccc(Br)cc2)nc2sccn12	4	-8	5	3	-6	-17
CC(=O)c1cccc(NC(=O)c2ccc([N+](=O)[O-])o2)c1	0	-6	0	57*	-4	-3
